{
  "source": "ChEMBL document CHEMBL5108087",
  "about": "“Synthesis and biological evaluation of paeoveitol D derivatives as new melatonin receptor agonists with antidepressant activities” (RSC Med Chem, 2022)",
  "key": {"[1]": {"test": "Subacute toxicity in Kunming mouse assessed as effect on kidney structure at 240 mg/kg, po administered for 14 days", "format": "organism-based", "conditions": "in vivo, 336 h, time 14 day", "method_in_brief": "(§1)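 Subacute oral study following OECD 425. Animals randomised into two groups of six. Vehicle control received 0.5% CMC-Na orally for 14 consecutive days; the treated group received 240 mg kg−1 body weight orally for 14 consecutive days.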"}, "Mus musculus [2]": {"test_system": "Mus musculus", "test": "Antidepressant activity in kunming mouse assessed as decrease in DOPAC level in thalamus at 160 mg/kg, po measured after 14 days by HPLC-ECD analysis", "format": "functional, organism-based", "conditions": "time 14.0 day", "method_in_brief": "(§2)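 Male Kunming mice dosed orally with vehicle or 160 mg kg−1 for 14 days, then killed by cervical dislocation. Brain regions dissected on ice, homogenized in 0.2 M perchloric acid with 0.1 mM EDTA and spun at 4 °C for 20 min. Supernatant analysed by HPLC-ECD at +0.50 V, mobile phase pH 3.0. Amounts given in ng g−1 as mean ± SEM, n = 12.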"}, "Mus musculus [3]": {"test_system": "Mus musculus", "test": "Antidepressant activity in Kunming mouse assessed as decrease in immobility time at 160 mg/kg, po administered two times at 1 hrs and 24 hrs and measured at last 4 mins of 6 mins test by forced swim test relative to fluoxetine", "format": "functional", "design": "scale not given: the % may be the effect or the level left", "conditions": "time 1444 min, 24.07 h", "method_in_brief": "(§3)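 Male Kunming mice, 15–18 g, housed six per cage at 22 ± 1 °C on a 12 h light/dark cycle. Oral dosing 24 h and 1 h before the test. Each mouse placed in a cylinder (25 cm high, 15 cm diameter) holding 10 cm of water at 25 ± 1 °C and made to swim 6 min; immobility over the last 4 min scored by video tracking.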"}, "Mus musculus [4]": {"test_system": "Mus musculus", "test": "Antidepressant activity in kunming mouse assessed as increase in dopamine level in frontal cortex at 160 mg/kg, po measured after 14 days by HPLC-ECD analysis", "format": "functional, organism-based", "conditions": "time 14.0 day", "method_in_brief": "as §2"}, "[5]": {"molecular_target": "T1, Melatonin receptor type 1A (Homo sapiens, UniProt P48039)", "T1 sequence (P48039 whole entry)": "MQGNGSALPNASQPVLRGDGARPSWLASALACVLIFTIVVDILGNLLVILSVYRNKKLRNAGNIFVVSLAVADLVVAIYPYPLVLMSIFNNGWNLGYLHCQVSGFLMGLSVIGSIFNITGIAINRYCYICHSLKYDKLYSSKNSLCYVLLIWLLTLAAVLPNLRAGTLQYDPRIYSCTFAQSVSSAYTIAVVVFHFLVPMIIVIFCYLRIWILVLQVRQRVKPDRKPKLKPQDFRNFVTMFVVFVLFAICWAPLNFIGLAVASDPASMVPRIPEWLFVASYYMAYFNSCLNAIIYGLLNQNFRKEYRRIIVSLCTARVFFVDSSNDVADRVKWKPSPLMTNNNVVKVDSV", "test": "(§4) Agonist activity at human MT1 receptor transfected in HEK293T cells co-transfected with tet-inducible luciferase reporter plasmid, pCDNA3.1(+)-CMV-betaArrestin2-tev plasmid and TANGO plasmid assessed as tango arrestin recruitment by measuring maximum activity incubated for 24 hrs by TANGO-GPCR assay based luminescence plate reader analysis relative to agomelatine", "format": "functional, cell-based", "conditions": "filed as agonist", "method_in_brief": "(§5)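 Tango arrestin recruitment: 293T cells transiently transfected with a tet-inducible luciferase reporter, CMV-βArrestin2-TEV and TANGO receptor plasmids. On day 2, replated at 20 000 cells per well on poly-L-lysine. Drug added on day 3. On day 4, luciferase reagent added for 20 min and luminescence counted. Curves fitted; data given as mean ± SD.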"}, "[6]": {"molecular_target": "T2, Melatonin receptor type 1B (Homo sapiens, UniProt P49286)", "T2 sequence (P49286 whole entry)": "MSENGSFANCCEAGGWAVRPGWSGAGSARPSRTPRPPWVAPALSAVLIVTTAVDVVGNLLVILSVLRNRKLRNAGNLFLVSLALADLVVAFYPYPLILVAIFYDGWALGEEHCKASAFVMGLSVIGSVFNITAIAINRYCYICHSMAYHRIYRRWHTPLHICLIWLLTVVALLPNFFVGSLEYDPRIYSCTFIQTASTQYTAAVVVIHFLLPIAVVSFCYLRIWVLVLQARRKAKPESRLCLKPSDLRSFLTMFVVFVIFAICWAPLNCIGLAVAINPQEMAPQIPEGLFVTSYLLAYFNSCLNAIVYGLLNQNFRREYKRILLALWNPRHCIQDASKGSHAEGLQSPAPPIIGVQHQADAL", "test": "Agonist activity at human MT2 receptor expressed in HEK293 cells by Fluo-8 based calcium assay", "format": "functional, cell-based"}, "Mus musculus [7]": {"test_system": "Mus musculus", "test": "Antidepressant activity in kunming mouse assessed as decrease in 5-HIAA level in hippocampus at 160 mg/kg, po measured after 14 days by HPLC-ECD analysis", "format": "functional, organism-based", "conditions": "time 14.0 day", "method_in_brief": "as §2"}, "[8]": {"test": "AUC (0 to 24 hrs) in Kunming mouse at 80 mg/kg, po administered as single dose and measured upto 24 hrs", "format": "ADME, organism-based", "design": "time < 24 hrs, dose 80 mg/kg, route po", "conditions": "in vivo"}, "[9]": {"test": "Tmax in Kunming mouse at 80 mg/kg, po administered as single dose and measured upto 24 hrs", "format": "ADME, organism-based", "conditions": "in vivo"}, "HEK293T [10]": {"test_system": "HEK293T", "test": "as §4, with “MT1 N162A mutant” for “MT1”, “shift in concentration response curve” for “tango arrestin recruitment by measuring maximum activity”", "format": "cell-based", "conditions": "filed as agonist", "method_in_brief": "(§6)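 293T cells transiently transfected with tet-inducible luciferase reporter, pCDNA3.1(+)-CMV-bArrestin2-tev and TANGO receptor plasmids (wild-type or point mutant). Next day plated at 20 000 cells/well on poly-L-lysine; drug added day 3. Day 4, Bright-Glo added, 20 min, then luminescence read. Concentration–response curves fitted; data mean ± SD.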"}, "[11]": {"molecular_target": "T1, Melatonin receptor type 1A", "test": "as §4, with “2-phenylmelatonin” for “agomelatine”", "format": "functional, cell-based", "conditions": "filed as agonist", "method_in_brief": "as §5"}, "[12]": {"test": "Clearance in Kunming mouse at 80 mg/kg, po administered as single dose and measured upto 24 hrs", "format": "ADME, organism-based", "conditions": "in vivo"}, "Mus musculus [13]": {"test_system": "Mus musculus", "test": "Antidepressant activity in kunming mouse assessed as decrease in 5-HIAA level in striatum at 160 mg/kg, po measured after 14 days by HPLC-ECD analysis", "format": "functional, organism-based", "conditions": "time 14.0 day", "method_in_brief": "as §2"}, "Mus musculus [14]": {"test_system": "Mus musculus", "test": "Antidepressant activity in kunming mouse assessed as increase in 5-HT level in frontal cortex at 160 mg/kg, po measured after 14 days by HPLC-ECD analysis", "format": "functional, organism-based", "conditions": "time 14.0 day", "method_in_brief": "as §2"}, "[15]": {"test": "Half-life in Kunming mouse at 80 mg/kg, po administered as single dose and measured upto 24 hrs", "format": "ADME, organism-based", "conditions": "in vivo"}, "HEK293T [16]": {"test_system": "HEK293T", "test": "as §4, with “MT1 Q181A mutant” for “MT1”, “shift in concentration response curve” for “tango arrestin recruitment by measuring maximum activity”", "format": "cell-based", "conditions": "filed as agonist", "method_in_brief": "as §6"}, "Mus musculus [17]": {"test_system": "Mus musculus", "test": "Antidepressant activity in kunming mouse assessed as increase in 5-HT level in hippocampus at 160 mg/kg, po measured after 14 days by HPLC-ECD analysis", "format": "functional, organism-based", "conditions": "time 14.0 day", "method_in_brief": "as §2"}, "[18]": {"test": "Subacute toxicity in Kunming mouse assessed as effect on lung structure at 240 mg/kg, po administered for 14 days", "format": "organism-based", "conditions": "in vivo, 336 h, time 14 day", "method_in_brief": "as §1"}, "Mus musculus [19]": {"test_system": "Mus musculus", "test": "Antidepressant activity in Kunming mouse assessed as decrease in immobility time at 10 to 160 mg/kg, po administered two times at 1 hrs and 24 hrs and measured at last 4 mins of 6 mins test by forced swim test", "format": "functional, organism-based", "conditions": "dose 10-160 mg/kg, time 1444.0 min", "method_in_brief": "as §3"}, "[20]": {"test": "Subacute toxicity in Kunming mouse assessed as effect on spleen structure at 240 mg/kg, po administered for 14 days", "format": "organism-based", "conditions": "in vivo, 336 h, time 14 day", "method_in_brief": "as §1"}, "Mus musculus [21]": {"test_system": "Mus musculus", "test": "Antidepressant activity in kunming mouse assessed as decrease in DOPAC level in hypothalamus at 160 mg/kg, po measured after 14 days by HPLC-ECD analysis", "format": "functional, organism-based", "conditions": "time 14.0 day", "method_in_brief": "as §2"}, "[22]": {"molecular_target": "T1, Melatonin receptor type 1A", "test": "as §4, with “recruitment” for “recruitment by measuring maximum activity”, “analysis” for “analysis relative to agomelatine”", "format": "functional, cell-based"}, "Mus musculus [23]": {"test_system": "Mus musculus", "test": "Antidepressant activity in kunming mouse assessed as decrease in 5-HIAA level in hypothalamus at 160 mg/kg, po measured after 14 days by HPLC-ECD analysis", "format": "functional, organism-based", "conditions": "time 14.0 day", "method_in_brief": "as §2"}},
  "note": "Activity calls are given as the source filed them. No cut-off for these calls is given here.",
  "data": [
    {"smiles": "COc1cc2c(CN3CCN(C)CC3)coc2cc1C", "values": [
      {"measurement": "Activity", "setting": "[1]", "value": "Non-Toxic"},
      {"measurement": "Activity", "setting": "Mus musculus [2]", "value": "Active"},
      {"measurement": "Activity", "setting": "Mus musculus [3]", "value": 29, "unit": "%"},
      {"measurement": "Activity", "setting": "Mus musculus [4]", "value": "Active"},
      {"measurement": "Emax", "setting": "[5]", "value": 57, "unit": "%"},
      {"measurement": "EC50", "setting": "[6]", "value": 260, "unit": "µM"},
      {"measurement": "Activity", "setting": "Mus musculus [7]", "value": "Active"},
      {"measurement": "AUC", "setting": "[8]", "value": 5400, "unit": "ng·h/mL"},
      {"measurement": "Tmax", "setting": "[9]", "value": 4.98, "unit": "min"},
      {"measurement": "Activity", "setting": "HEK293T [10]", "value": "Active"},
      {"measurement": "Emax", "setting": "[11]", "value": 46, "unit": "%"},
      {"measurement": "CL/F", "setting": "[12]", "value": 237, "unit": "mL/min"},
      {"measurement": "Activity", "setting": "Mus musculus [13]", "value": "Active"},
      {"measurement": "Activity", "setting": "Mus musculus [14]", "value": "Active"},
      {"measurement": "half-life", "setting": "[15]", "value": 328, "unit": "min"},
      {"measurement": "Activity", "setting": "HEK293T [16]", "value": "Active"},
      {"measurement": "Activity", "setting": "Mus musculus [17]", "value": "Active"},
      {"measurement": "Activity", "setting": "[18]", "value": "Non-Toxic"},
      {"measurement": "Activity", "setting": "Mus musculus [19]", "value": "Active"},
      {"measurement": "Activity", "setting": "[20]", "value": "Non-Toxic"},
      {"measurement": "Activity", "setting": "Mus musculus [21]", "value": "Active"},
      {"measurement": "EC50", "setting": "[22]", "value": 21, "unit": "µM"},
      {"measurement": "Activity", "setting": "Mus musculus [23]", "value": "Active"}
    ]}
  ]
}
